# Screening data from PubChem BioAssay.
# An excerpt weighted towards active compounds, which were near 3.1% of everything screened.
# rCAG binder: binders of r(CAG) RNA repeats, primary screen, biochemical, fluorescence. r(CAG) RNA repeat, TO-PRO-1 dye displacement fluorescence. inhibition, % at 3 µM. 370,000 compounds, 1.3% hits. AID 651821, 2012;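 active = inhibition above the plate cutoff, the mean of all test compounds on that plate plus 3 SD, cut at about 35% in these data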;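 note: 0% = DMSO alone and 100% = 100 µM mitoxantrone as full dye displacement; higher means more dye released from RNA so lower well fluorescence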
# LEDGF integ inh: blockers of LEDGF/p75-dependent integrase strand transfer – biochemical, TR-FRET, high throughput, primary screen; HIV-1 integrase (with human LEDGF/p75); TR-FRET IN-LEDGF/p75 DNA integration, Eu/Cy5; inhibition, % at 3.7 µM; 370,000 compounds, 0.64% hits;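 active = inhibition above the screen-wide mean plus 3 SD, cut at about 13% in these data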;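 note: signal is the Cy5 over europium emission ratio at 671 and 618 nm; 0% = plate median of compound wells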
# MBD2 inh: inhibitors of MBD2 binding to methylated DNA, primary screen, biochemical, TR-FRET, DNA-binding domain, human. Methyl-CpG-binding domain protein 2 (Homo sapiens), Q9UBB5. MBD2 binding to methylated oligonucleotide. inhibition, % at 4.4 µM. 370,000 compounds, 0.31% hits; in the data active = inhibition above about 13%
# UHRF1 MBD2 ctr: UHRF1 methylated DNA binding inhibitors, primary screen, counter-screen for MBD2 inhibitor project, biochemical, TR-FRET, human UHRF1, single concentration | E3 ubiquitin-protein ligase UHRF1 (Homo sapiens), Q96T88 | AID 687016, 2013 | inhibition, % at 4.4 µM | UHRF1 binding to methylated oligo | 370,000 compounds, 0.75% hits; in the data active = inhibition above about 21%;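 note: UHRF1 SRA domain binding a hemimethylated CpG hairpin DNA probe; 0% = median of test compound wells and 100% = reference inhibitor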
# ATG4B inh: ATG4B protease inhibitors, primary screen, biochemical, fluorescence, uHTS. inhibition, % at 8.33 µM. AID 504462, 2011. 340,000 compounds, 0.51% hits. ATG4B cleavage of LC3-PLA2, NBD-HPC fluorescence, 1 h. Cysteine protease ATG4B (Homo sapiens), Q9Y4P1; in the data active = inhibition above about 40%
# Target sequence (Q9Y4P1 whole entry, looked up): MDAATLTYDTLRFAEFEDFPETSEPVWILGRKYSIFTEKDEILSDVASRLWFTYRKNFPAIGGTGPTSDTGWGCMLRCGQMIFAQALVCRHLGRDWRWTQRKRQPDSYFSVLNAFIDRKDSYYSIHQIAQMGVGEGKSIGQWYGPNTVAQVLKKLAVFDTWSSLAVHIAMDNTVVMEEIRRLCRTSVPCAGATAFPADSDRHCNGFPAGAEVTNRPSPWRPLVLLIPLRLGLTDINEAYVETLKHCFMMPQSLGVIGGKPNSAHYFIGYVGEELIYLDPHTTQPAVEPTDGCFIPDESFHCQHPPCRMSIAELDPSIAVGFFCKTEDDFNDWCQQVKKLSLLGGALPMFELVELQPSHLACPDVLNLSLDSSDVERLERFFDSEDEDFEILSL
# CSN inh: inhibitors of CSN-mediated cullin deneddylation, primary screen, biochemical, fluorescence polarization, uHTS | COP9 signalosome complex subunit 5 (Homo sapiens), Q92905 | Purified CSN, SCF-Nedd8-OG deneddylation | inhibition, % at 12.5 µM | 360,000 compounds, 0.38% hits;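 active = pattern-corrected inhibition above about 35%, with an unprinted fluorescence ratio check between 0.5 and 1.5, limit read from the data, passing the limit was not always enough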;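 note: 0% = enzyme with substrate and 100% = substrate without enzyme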
#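 Material: human Csn5 produced in HEK293T cells; Input: enzyme 0.24 nM; Reagent: SCFSkp2-Nedd8OG substrate at 10 nM final; Dosing: 12.5 µM compound; Incubation: 90 min reaction at room temperature; Detection: fluorescence polarization of the substrate; Evaluation: % inhibition of substrate cleavage by Csn5; Control set: substrate-only high control, full reaction low control.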
# IN multimer up: HIV-1 IN multimer formation enhancers, counter-screen for LEDGF/p75 integration inhibitor project, biochemical, TR-FRET. shares compounds with LEDGF integ inh. TR-FRET HIV-1 integrase multimerization. activation, % at 7.7 µM. 2,000 compounds, 17% hits. AID 1053131, 2014; in the data active = activation above about 8.9%
# TR-FRET interf: TR-FRET optical interference artefacts, confirmation, artefact control for LEDGF/p75-dependent integration inhibitor project, biochemical, HIV-1 IN multimerization | shares compounds with LEDGF integ inh | TR-FRET optical interference counterscreen | inhibition, % at 7.7 µM | 2,000 tested, under 10 active | AID 1053135, 2014;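 active = inhibition above the mean over all tested compounds plus 3 SD, which no compound reached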;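 note: 0% = integrase with antibodies and DMSO and 100% = antibodies without integrase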
# IN-LEDGF confirm: inhibitors of HIV-1 IN-LEDGF/p75 DNA integration, confirmation, biochemical, TR-FRET; shares compounds with LEDGF integ inh; TR-FRET LEDGF/p75-dependent HIV-1 integration; AID 1053136, 2014; inhibition, % at 3.7 µM; 2,000 compounds, 36% hits; in the data active = inhibition above about 14%
# * hit, by the source's call; . = no result given.
SMILES,rCAG binder,LEDGF integ inh,MBD2 inh,UHRF1 MBD2 ctr,ATG4B inh,CSN inh,IN multimer up,TR-FRET interf,IN-LEDGF confirm
O=C1Nc2ccc(S(=O)(=O)N3CCCC3C(=O)O)c3cccc1c23 (stereo unspecified),3,14*,-5,1,-7,-4,-2,10,-6
COc1cccc(N2CCN(CC(=O)NCc3ccc(Cl)cc3)CC2)c1,1,2,1,-2,.,.,.,.,.
CCCC(=O)N1CCC[C@]2(CC[C@@H](CCC(=O)N(CC)CC)O2)C1,-2,-1,-5,0,.,.,.,.,.
COc1ccc(S[C@]2(C(=O)N3CCCC3)CC(=O)N(C(=O)/C=C/c3ccccc3)[C@@H]2c2ccc(OC)cc2)cc1,13,-1,0,-2,.,.,.,.,.
O=C(CSc1nnc(-c2ccccc2)n1-c1ccc(Cl)cc1)NN=Cc1c[nH]c2ccccc12,10,-3,0,1,.,.,.,.,.
O=S(=O)(Nc1nc2ccccc2nc1Cl)c1ccccc1C(F)(F)F,9,1,2,-1,-12,4,.,.,.
CC(C(=O)Nc1cccc([N+](=O)[O-])c1)n1nnc2ccccc21 (stereo unspecified),1,82*,1,-4,2,0,-2,6,-12
COc1cc(CCNC2=CC(=O)c3ncccc3C2=O)ccc1O,5,29*,-22,-14,2,3,5,-16,60*
Cc1cc(-c2csc(NC(=O)C3=COCCO3)n2)c(C)n1C,21,43*,-4,0,1,13,7,-37,47*
COc1ccccc1NC(=O)CSCC(=O)N1c2ccccc2CCc2ccccc21,-2,13*,0,5,-8,-2,0,-2,-2
CC(NS(=O)(=O)c1ccc(Br)cc1F)[C@H](O)c1ccccc1 (stereo partly specified),1,15*,4,-2,.,0,2,-8,-3
O=C1NC(=O)C(c2ccccc2[N+](=O)[O-])=C1Nc1ccc(O)c(Cl)c1,9,26*,-11,-4,-6,-2,5,-19,1
O=C1/C(=C\c2ccco2)SC(=S)N1c1ccccc1,27,21*,5,14,4,18,3,-17,21*
Cc1ccc(-c2c(C(=O)O)c(C(=O)O)c3n2CSC3)cc1,7,14*,-4,2,8,-2,0,-1,-5
C=CCn1cnc2c(NCc3ccccc3)ncnc21,0,89*,2,-1,3,1,1,-4,0
CCC(Sc1nc2ccccc2[nH]1)C(=O)Nc1cc(C)on1 (stereo unspecified),3,29*,-1,2,-15,-1,0,0,3
CSc1ccc(/C=C(\C#N)C(=O)NC2CCCCC2C)cc1 (stereo unspecified),-4,-2,-4,5,2,-15,.,.,.
COc1cc(-c2cc(=O)c3c(O)c(OC)c(OC)c(O)c3o2)ccc1O,13,25*,-1,-3,-12,8,27*,-136,22*
Cc1csc2ncc(C(=O)Nc3cccc(C(F)(F)F)c3)c(=O)n12,5,3,0,2,-6,7,.,.,.
CC(C)N(Cc1cn(Cc2ccccc2)nn1)S(=O)(=O)c1ccc(F)cc1Br,-1,5,-4,0,.,.,.,.,.
COC(=O)C[C@H]1C[C@H]2c3cc(NC(=O)Cc4ccncc4)ccc3O[C@H]2[C@@H](CO)O1,3,14*,-7,-5,.,-7,0,0,-5
C#CCNC(=O)C[C@H]1C[C@@]2(C(=O)OC)C(=C[C@H](COCc3ccccc3)O[C@@H]2C)N(CCCCCCCC)C1=O,4,-1,2,0,.,.,.,.,.
C=CCN1C(=O)/C(=C2/Sc3ccc(OC)cc3N2C)SC1=Nc1ccccc1,2,4,6,4,1,3,.,.,.
Cc1nnc(C)n1N=Cc1ccc(O)cc1O,1,0,-1,-1,.,.,.,.,.
CCC(CC)NC(=O)Cc1ccc(S(=O)(=O)N2CCOCC2)s1,7,16*,3,-2,-1,-5,0,-1,6
SMILES,rCAG binder,LEDGF integ inh,MBD2 inh,UHRF1 MBD2 ctr,ATG4B inh,CSN inh,IN multimer up,TR-FRET interf,IN-LEDGF confirm
CCOC(=O)C1=C(C)N=c2sc(=Cc3cc(Cl)c(OCC(=O)O)c(OC)c3)c(=O)n2C1c1ccccc1Cl (stereo unspecified),22,0,1,0,.,24,.,.,.
Cn1c(=O)cc(OCC(=O)N2CCN(c3ccccc3Cl)CC2)c2ccccc21,1,1,-7,19,.,.,.,.,.
NC(=O)NC(=O)COC(=O)CC12CC3CC(CC(C3)C1)C2,-3,0,2,6,-12,-12,.,.,.
CCC[C@H]1[C@@H](OC(=O)NCc2ccc(Cl)c(Cl)c2)CC[C@@]23CCCN2C(=O)CCC[C@@H]13,.,-4,-1,2,.,.,.,.,.
O=C(NC1CCCCN(Cc2cccc(Cl)c2)C1=O)c1ccccn1 (stereo unspecified),1,-1,5,-1,.,.,.,.,.
Cc1cccc(NC(=O)c2ccccc2SCc2ccc(F)cc2)n1,5,53*,-2,-4,-5,-3,1,-4,-7
O=[N+]([O-])c1ccc2nc(COCc3nc4ccccc4[nH]3)[nH]c2c1,.,0,0,0,.,.,.,.,.
COC1=C(NCc2ccc3c(c2)OCO3)C(=O)C(OC)=C(NCc2ccc3c(c2)OCO3)C1=O,5,13*,-1,-6,-8,1,-1,4,1
